The values that follow come from ChEMBL document CHEMBL5252514, “Conopeptide-Derived κ-Opioid Agonists (Conorphins): Potent, Selective, and Metabolic Stable Dynorphin A Mimetics with Antinociceptive Properties” (J Med Chem, 2016).

Active and inactive are the calls of the source. No cut-off for these calls is given here. Where only a bound is given, the exact number is not on record here.

Data set [1] concerns the target T1, Kappa-type opioid receptor (Homo sapiens, UniProt P41145). In words: Displacement of [3H]U69593 from human kappa opioid receptor expressed in CHO-K1 cells incubated for 1 hr by 1450 microbeta scintillation counter analysis. Type of data set: cell-based. In outline:
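Membranes from transiently KOR-transfected CHO-K1 cells (~2 µg/well) used in SPA with 3H-U69,593 (1 nM). Competitor ranged 1 pM–10 µM in 50 mM Tris-HCl pH 7.4, 5 mM MgCl2, 0.1% BSA. Incubated 1 h at room temperature with shaking. Nonspecific binding defined with 10 µM dynorphin A. Sigmoidal dose-response fit; at least three independent experiments in triplicate.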

Data set [2] is filed under the species Homo sapiens. In words: Selectivity ratio, ratio of Ki for human KOR to Ki for human NOP.
For data set [3], the species on record is Homo sapiens. In words: Selectivity ratio, ratio of Ki for human KOR to Ki for human DOR.
Data set [4] is filed under the species Homo sapiens. The data set can be described thus: Selectivity ratio, ratio of Ki for human KOR to Ki for human MOR.
Data set [5] concerns the target T1, Kappa-type opioid receptor. The data set can be described thus: Agonist activity at human kappa opioid receptor expressed in CHO-K1 cells assessed as ERK phosphorylation incubated for 2 hrs by Alphascreen surefire method. Type of data set: cell-based. In a few lines:
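CHO-K1 cells transiently transfected with KOR plasmid, harvested 24 h later, plated at 50,000 cells/well and settled 24 h, then serum-starved 12 h. Ligands in serum-free medium applied 10 min at room temperature. Lysates read by AlphaScreen SureFire phospho-ERK1/2 after 2 h at 37 °C. Curves fitted by sigmoidal dose-response.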

In data set [6] the target is T1, Kappa-type opioid receptor. The data set can be described thus: Agonist activity at human kappa opioid receptor expressed in CHO-K1 cells assessed as inhibition of forskolin-stimulated cAMP production incubated for 30 mins by LANCE cAMP assay. It counts as cell-based. In outline:
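Transiently KOR-transfected CHO-K1 cells taken 24 h post-transfection, 3,000 cells/well in HBSS stimulation buffer (0.1% BSA, 0.5 mM IBMX, 5 mM HEPES, pH 7.4). Forskolin (1 µM final) and ligand added, then 30 min at RT. LANCE Eu-cAMP tracer/anti-cAMP TR-FRET read after 1 h at RT. Sigmoidal dose-response fit.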

Data set [7] can be described thus: Metabolic stability in Wistar rat plasma assessed as half life by HPLC analysis. Type of data set: ADME, cell-free. In a few lines:
(§1)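 Peptide at 1 mg/mL in sterile PBS pH 7.4 was mixed 1:1 with thawed, centrifuged Wistar rat plasma supernatant and incubated at 37°C in triplicate. Samples at 0, 1, 2, 3, 4, 6 and 24 h were quenched with acetonitrile and then 2% TFA/water, and analysed by HPLC with inline electrospray MS.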

Data set [8] in a line: Metabolic stability in Wistar rat plasma assessed as BzPrrQ[CHA]CC formation by measuring relative abundance measuring after 360 mins by HPLC analysis relative to control. It counts as ADME, cell-free. The settings on record: 6 h. In outline:
as §1

The subject of data set [9] is Mus musculus. In words: Antinociceptive activity against C57BL/6 mouse model of TNBS induced chronic visceral hypersensitivity assessed as inhibition of colonic nociceptor mechanosensitivity at 1000 nM, administered topically on colon mucosal surface for 28 days. It counts as functional, organism-based. To be noted: time 28.0 day. In outline:
(§2)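 Ex vivo single-unit extracellular recording of splanchnic colonic afferents from healthy C57BL/6 mice or CVH mice (28 days after TNBS, inflammation resolved). Baseline mechanosensitivity was measured with a 2 g von Frey probe applied 3 s to the receptive field, repeated 3–4 times 10 s apart. KOR agonist was applied to the mucosal surface for 5 min per concentration inside a small metal ring, then mechanosensitivity was re-tested.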

Data set [10] relates to Mus musculus. In words: Antinociceptive activity against C57BL/6 mouse model of TNBS induced chronic visceral hypersensitivity assessed as inhibition of colonic nociceptor mechanosensitivity at 1000 nM, administered topically on colon mucosal surface for 28 days in presence of norbinaltorphimine. It counts as functional, organism-based. The settings on record: time 28.0 day. In a few lines:
as §2

The subject of data set [11] is Mus musculus. In words: Antinociceptive activity against C57BL/6 mouse assessed as inhibition of colonic nociceptor mechanosensitivity at 1 to 1000 nM, administered topically on colon mucosal surface for 28 days. It counts as functional, organism-based. To be noted: dose 1-1000 nM, time 28.0 day. In outline: as §2
Data set [12] is described as follows: Metabolic stability in Wistar rat plasma assessed as UrrQ[CHA] formation by measuring relative abundance measuring after 120 mins by HPLC analysis relative to control. Type of data set: ADME, cell-free. The settings on record: 2 h. In a few lines:
as §1

Data set [13] can be described thus: Metabolic stability in Wistar rat plasma assessed as UrrQ[CHA]CC formation by measuring relative abundance measuring after 120 mins by HPLC analysis relative to control. It counts as ADME, cell-free. The settings on record: 2 h. In outline:
as §1

Data set [14] is described as follows: Metabolic stability in Wistar rat plasma assessed as compound remaining measured after 24 hrs by HPLC analysis. Type of data set: ADME, cell-free. To be noted: read-out: Stability. In outline: as §1
Data set [15] can be described thus: Metabolic stability in Wistar rat plasma assessed as UrrQ[CHA][PEN]C formation by measuring relative abundance measuring after 3600 mins by HPLC analysis relative to control. Type of data set: ADME, cell-free. To be noted: 60 h.
Data set [16] in a line: Metabolic stability in Wistar rat plasma assessed as BzPrrQ[CHA][PEN]C formation by measuring relative abundance measuring after 3600 mins by HPLC analysis relative to control. Type of data set: ADME, cell-free. The settings on record: 60 h.

T1 sequence (P41145 whole entry): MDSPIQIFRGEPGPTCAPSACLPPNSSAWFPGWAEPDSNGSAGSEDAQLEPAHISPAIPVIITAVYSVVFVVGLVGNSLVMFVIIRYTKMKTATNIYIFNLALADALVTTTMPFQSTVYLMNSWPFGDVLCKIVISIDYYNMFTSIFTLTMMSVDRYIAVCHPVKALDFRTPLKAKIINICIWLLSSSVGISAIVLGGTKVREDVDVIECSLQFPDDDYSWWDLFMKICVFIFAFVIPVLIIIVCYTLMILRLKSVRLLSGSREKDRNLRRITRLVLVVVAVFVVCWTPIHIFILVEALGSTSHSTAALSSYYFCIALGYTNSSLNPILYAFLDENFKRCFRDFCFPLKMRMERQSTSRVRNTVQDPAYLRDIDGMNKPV

In data set [1], `N=C(N)NCCC[C@@H](NC(=O)[C@@H](CCCNC(=N)N)NC(=O)[C@@H]1CCCN1C(=O)c1ccccc1)C(=O)N[C@@H](CCC(N)=O)C(=O)N[C@@H](CC1CCCCC1)C(=O)N[C@H]1CSSC[C@@H](C(N)=O)NC1=O` showed an inhibitory constant (Ki) of 0.25 nM. The figures for the Ratio Ki in the data set filed under Homo sapiens [2], in the data set listed under Homo sapiens [3] and in the data set filed under Homo sapiens [4] were > 45000, > 250000 and > 250000, respectively. The concentration giving a half-maximal response (EC50) in [5] is 0.36 nM; in data set [6], 0.41 nM. Also, the half-life in [7] turned out to be 4 h. For the same compound, the Activity in [8] stood at 1. For the same compound, the inhibition result with Mus musculus [9] was “Dose-Dependent Effect”. Also, the inhibition result with Mus musculus [10] and in the data set on Mus musculus [11] was “inactive” throughout.
Turning to `N=C(N)NCCC[C@@H](NC(=O)[C@@H]1CCC(=O)N1)C(=O)N[C@H](CCCNC(=N)N)C(=O)N[C@@H](CCC(N)=O)C(=O)N[C@@H](CC1CCCCC1)C(=O)N[C@H]1CSSC[C@@H](C(N)=O)NC1=O`, in data set [1], the affinity, expressed as Ki, was 3.9 nM. In addition, the Ratio Ki in the data set filed under Homo sapiens [2], in the data set listed under Homo sapiens [3] and in the data set filed under Homo sapiens [4] was > 10000 each time. For the same compound, the EC50 in data set [5] came out at 1100 nM; in data set [6], 12.6 nM. In [7], the half-life was determined as 6 h. The Activity in [12] came to 0.1; in [13], 1.
For `CC1(C)SSC[C@@H](C(N)=O)NC(=O)[C@H]1NC(=O)[C@H](CC1CCCCC1)NC(=O)[C@H](CCC(N)=O)NC(=O)[C@@H](CCCNC(=N)N)NC(=O)[C@@H](CCCNC(=N)N)NC(=O)[C@@H]1CCC(=O)N1`, the Ki in data set [1] turned out to be 1.3 nM. Also, the Ratio Ki was > 25000 in the data set filed under Homo sapiens [2], > 1200 in the data set listed under Homo sapiens [3] and > 39000 in the data set filed under Homo sapiens [4]. Further, in [14], the remaining at 24 h is 100%. In addition, the half-maximal effective concentration (EC50) was found to be 450 nM in data set [5] and 10.5 nM in [6]. Also, the Activity in data set [15] is 1.
Regarding `CC1(C)SSC[C@@H](C(N)=O)NC(=O)[C@H]1NC(=O)[C@H](CC1CCCCC1)NC(=O)[C@H](CCC(N)=O)NC(=O)[C@@H](CCCNC(=N)N)NC(=O)[C@@H](CCCNC(=N)N)NC(=O)[C@@H]1CCCN1C(=O)c1ccccc1`, the affinity in data set [1], expressed as Ki, was 1140 nM. Moreover, the remaining at 24 h in [14] was 95%. Besides, the Activity in data set [16] is 1.
